Data reported in ChEMBL document CHEMBL1811814, “Synthesis and evaluation of indole, pyrazole, chromone and pyrimidine based conjugates for tumor growth inhibitory activities--development of highly efficacious cytotoxic agents” (Eur J Med Chem, 2010).

Legend:
Format in all cases: functional
Set-up in all cases: scale not given: the % may be the effect or the level left
SN12C = assay: Growth inhibition of human SN12C cells assessed tumor cell growth at 10^-5 M
Procedure, shortened: (§1)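 NCI 60-human-tumor-cell-line panel screen. Each compound was tested at a single concentration of 10^-5 M, and percent growth of tumor cells was recorded for each cell line. Growth inhibition was expressed from these percent-growth values.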

SK-MEL-2 = assay: Growth inhibition of human SK-MEL-2 cells assessed tumor cell growth at 10^-5 M; procedure, shortened: as §1
SK-MEL-5 = assay: Growth inhibition of human SK-MEL-5 cells assessed tumor cell growth at 10^-5 M; procedure, shortened: as §1
M14 = assay: Growth inhibition of human M14 cells assessed tumor cell growth at 10^-5 M; procedure, shortened: as §1
HOP-92 = assay: Growth inhibition of human HOP92 cells assessed tumor cell growth at 10^-5 M; procedure, shortened: as §1
786-0 = assay: Growth inhibition of human 786-0 cells assessed tumor cell growth at 10^-5 M; procedure, shortened: as §1
SNB-19 = assay: Growth inhibition of human SNB19 cells assessed tumor cell growth at 10^-5 M
Procedure, shortened: (§2)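 Single-dose screen at 10^-5 M across the 60 human tumor cell line panel, run to NCI standards. The value is the percent growth of each cell line in the presence of compound. Compounds active at this dose moved on to five-concentration testing (10^-4 to 10^-8 M).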

UACC-62 = assay: Growth inhibition of human UACC62 cells assessed tumor cell growth at 10^-5 M; procedure, shortened: as §2
DU-145 = assay: Growth inhibition of human DU145 cells assessed tumor cell growth at 10^-5 M; procedure, shortened: as §1
HCT-15 = assay: Growth inhibition of human HCT15 cells assessed tumor cell growth at 10^-5 M; procedure, shortened: as §1
COLO 205 = assay: Growth inhibition of human COLO205 cells assessed tumor cell growth at 10^-5 M; procedure, shortened: as §1
KM12 = assay: Growth inhibition of human KM12 cells assessed tumor cell growth at 10^-5 M; procedure, shortened: as §1
NCI-H23 = assay: Growth inhibition of human NCI-H23 cells assessed tumor cell growth at 10^-5 M; procedure, shortened: as §1
SF-268 = assay: Growth inhibition of human SF268 cells assessed tumor cell growth at 10^-5 M; procedure, shortened: as §1
UO-31 = assay: Growth inhibition of human UO31 cells assessed tumor cell growth at 10^-5 M; procedure, shortened: as §2
BT-549 = assay: Growth inhibition of human BT549 cells assessed tumor cell growth at 10^-5 M; procedure, shortened: as §1
HOP-62 = assay: Growth inhibition of human HOP62 cells assessed tumor cell growth at 10^-5 M; procedure, shortened: as §1
SK-MEL-28 = assay: Growth inhibition of human SK-MEL-28 cells assessed tumor cell growth at 10^-5 M; procedure, shortened: as §1
U-251 = assay: Growth inhibition of human U251 cells assessed tumor cell growth at 10^-5 M; procedure, shortened: as §2
SK-OV-3 = assay: Growth inhibition of human SKOV3 cells assessed tumor cell growth at 10^-5 M; procedure, shortened: as §1
TK-10 = assay: Growth inhibition of human TK10 cells assessed tumor cell growth at 10^-5 M; procedure, shortened: as §2
T47D = assay: Growth inhibition of human T47D cells assessed tumor cell growth at 10^-5 M; procedure, shortened: as §2
A549 = assay: Growth inhibition of human A549 cells assessed tumor cell growth at 10^-5 M; procedure, shortened: as §1
HT-29 = assay: Growth inhibition of human HT-29 cells assessed tumor cell growth at 10^-5 M; procedure, shortened: as §1
SF-295 = assay: Growth inhibition of human SF295 cells assessed tumor cell growth at 10^-5 M; procedure, shortened: as §1
EKVX = assay: Growth inhibition of human EKVX cells assessed tumor cell growth at 10^-5 M; procedure, shortened: as §1
UACC-257 = assay: Growth inhibition of human UACC257 cells assessed tumor cell growth at 10^-5 M; procedure, shortened: as §2
IGROV-1 = assay: Growth inhibition of human IGROV1 cells assessed tumor cell growth at 10^-5 M; procedure, shortened: as §1
MDA-MB-231 = assay: Growth inhibition of human MDA-MB-231 cells assessed tumor cell growth at 10^-5 M; procedure, shortened: as §1
MDA-MB-468 = assay: Growth inhibition of human MDA-MB-468 cells assessed tumor cell growth at 10^-5 M; procedure, shortened: as §1
OVCAR-5 = assay: Growth inhibition of human OVCAR5 cells assessed tumor cell growth at 10^-5 M; procedure, shortened: as §1
OVCAR-4 = assay: Growth inhibition of human OVCAR4 cells assessed tumor cell growth at 10^-5 M; procedure, shortened: as §1
SF-539 = assay: Growth inhibition of human SF539 cells assessed tumor cell growth at 10^-5 M; procedure, shortened: as §1
CCRF-CEM = assay: Growth inhibition of human CCRF-CEM cells assessed tumor cell growth at 10^-5 M; procedure, shortened: as §1
Malme-3M = assay: Growth inhibition of human MALME-3M cells assessed tumor cell growth at 10^-5 M; procedure, shortened: as §1
RXF 393 = assay: Growth inhibition of human RXF393 cells assessed tumor cell growth at 10^-5 M; procedure, shortened: as §1
HCC 2998 = assay: Growth inhibition of human HCC2998 cells assessed tumor cell growth at 10^-5 M; procedure, shortened: as §1
NCI-H522 = assay: Growth inhibition of human NCI-H522 cells assessed tumor cell growth at 10^-5 M; procedure, shortened: as §1
LOX IMVI = assay: Growth inhibition of human LOXIMVI cells assessed tumor cell growth at 10^-5 M; procedure, shortened: as §1
MDA-MB-435 = assay: Growth inhibition of human MDA-MB-435 cells assessed tumor cell growth at 10^-5 M; procedure, shortened: as §1
SW-620 = assay: Growth inhibition of human SW620 cells assessed tumor cell growth at 10^-5 M; procedure, shortened: as §2
HCT-116 = assay: Growth inhibition of human HCT116 cells assessed tumor cell growth at 10^-5 M; procedure, shortened: as §1
K562 = assay: Growth inhibition of human K562 cells assessed tumor cell growth at 10^-5 M; procedure, shortened: as §1
ACHN = assay: Growth inhibition of human ACHN cells assessed tumor cell growth at 10^-5 M; procedure, shortened: as §1
OVCAR-8 = assay: Growth inhibition of human OVCAR8 cells assessed tumor cell growth at 10^-5 M; procedure, shortened: as §1
A498 = assay: Growth inhibition of human A498 cells assessed tumor cell growth at 10^-5 M; procedure, shortened: as §1
MOLT-4 = assay: Growth inhibition of human MOLT4 cells assessed tumor cell growth at 10^-5 M; procedure, shortened: as §1
PC-3 = assay: Growth inhibition of human PC3 cells assessed tumor cell growth at 10^-5 M; procedure, shortened: as §1
HL-60(TB) = assay: Growth inhibition of human HL-60(TB) cells assessed tumor cell growth at 10^-5 M
Procedure, shortened: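 HL-60(TB), part of the 60-line panel, tested at a single concentration of 10^-5 M. The read-out is percent tumor cell growth relative to untreated growth.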

NCI/ADR-RES = assay: Growth inhibition of human NCI/ADR-RES cells assessed tumor cell growth at 10^-5 M; procedure, shortened: as §1
NCI-H322M = assay: Growth inhibition of human NCI-H322M cells assessed tumor cell growth at 10^-5 M; procedure, shortened: as §1
[1] = Growth inhibition of human Hs 578T cells assessed tumor cell growth at 10^-5 M; procedure, shortened: as §1
MCF7 = assay: Growth inhibition of human MCF7 cells assessed tumor cell growth at 10^-5 M; procedure, shortened: as §1
SNB-75 = assay: Growth inhibition of human SNB75 cells assessed tumor cell growth at 10^-5 M; procedure, shortened: as §2
NCI-H460 = assay: Growth inhibition of human NCI-H460 cells assessed tumor cell growth at 10^-5 M; procedure, shortened: as §1
NCI-H226 = assay: Growth inhibition of human NCI-H226 cells assessed tumor cell growth at 10^-5 M; procedure, shortened: as §1
OVCAR-3 = assay: Growth inhibition of human OVCAR3 cells assessed tumor cell growth at 10^-5 M; procedure, shortened: as §1
CAKI-1 = assay: Growth inhibition of human Caki1 cells assessed tumor cell growth at 10^-5 M; procedure, shortened: as §1

## CC1=NN(c2cccc(Cl)c2)C(=O)/C1=C\c1cn(C(=O)c2c(Cl)cccc2Cl)c2ccccc12
SN12C
  Activity: 100.77%
SK-MEL-2
  Activity: 95.14%
SK-MEL-5
  Activity: 93.87%
M14
  Activity: 88.55%
HOP-92
  Activity: 75.93%
786-0
  Activity: 101.2%
SNB-19
  Activity: 100.95%
UACC-62
  Activity: 84.14%
DU-145
  Activity: 113.79%
HCT-15
  Activity: 102.31%
COLO 205
  Activity: 105.8%
KM12
  Activity: 100.84%
NCI-H23
  Activity: 78.46%
SF-268
  Activity: 99.71%
UO-31
  Activity: 75.46%
BT-549
  Activity: 95.67%
HOP-62
  Activity: 92.85%
SK-MEL-28
  Activity: 108.69%
U-251
  Activity: 111.4%
SK-OV-3
  Activity: 93.9%
TK-10
  Activity: 123.88%
T47D
  Activity: 77.75%
A549
  Activity: 103.17%
HT-29
  Activity: 110.62%
SF-295
  Activity: 96.99%
EKVX
  Activity: 70.54%
UACC-257
  Activity: 88.84%
IGROV-1
  Activity: 100.26%
MDA-MB-231
  Activity: 82.49%
MDA-MB-468
  Activity: 98.04%
OVCAR-5
  Activity: 78.09%
OVCAR-4
  Activity: 94.88%
SF-539
  Activity: 88.35%
CCRF-CEM
  Activity: 107.14%
Malme-3M
  Activity: 100.66%
RXF 393
  Activity: 96.55%
HCC 2998
  Activity: 87.28%
NCI-H522
  Activity: 87.52%
LOX IMVI
  Activity: 91.86%
MDA-MB-435
  Activity: 109.08%
SW-620
  Activity: 96.65%
HCT-116
  Activity: 93.25%
K562
  Activity: 120.99%
ACHN
  Activity: 90.96%
OVCAR-8
  Activity: 89.79%
A498
  Activity: 102.24%
MOLT-4
  Activity: 78.5%
PC-3
  Activity: 93.89%
HL-60(TB)
  Activity: 95.11%
NCI/ADR-RES
  Activity: 90.21%
NCI-H322M
  Activity: 99.91%
[1]
  Activity: 93.53%
MCF7
  Activity: 84.58%
SNB-75
  Activity: 81.76%
NCI-H460
  Activity: 102.74%
NCI-H226
  Activity: 97.86%
OVCAR-3
  Activity: 105.51%
CAKI-1
  Activity: 89.11%

## C=CCn1cc(/C=C2\C(=O)N(c3cccc(Cl)c3)N=C2C)c2ccccc21
SN12C
  Activity: 101.52%
SK-MEL-2
  Activity: 100.76%
SK-MEL-5
  Activity: 85.6%
M14
  Activity: 96.28%
HOP-92
  Activity: 72.84%
786-0
  Activity: 115.97%
SNB-19
  Activity: 109.63%
UACC-62
  Activity: 69.6%
DU-145
  Activity: 101.89%
HCT-15
  Activity: 96.63%
COLO 205
  Activity: 113.25%
KM12
  Activity: 90.06%
NCI-H23
  Activity: 75.8%
SF-268
  Activity: 101.01%
UO-31
  Activity: 74.52%
BT-549
  Activity: 89.1%
HOP-62
  Activity: 102.06%
SK-MEL-28
  Activity: 97.08%
U-251
  Activity: 98.8%
SK-OV-3
  Activity: 94.6%
TK-10
  Activity: 110.49%
T47D
  Activity: 69.36%
A549
  Activity: 104.05%
HT-29
  Activity: 105.44%
SF-295
  Activity: 89.63%
EKVX
  Activity: 54.36%
UACC-257
  Activity: 88.64%
IGROV-1
  Activity: 98.62%
MDA-MB-231
  Activity: 84.32%
MDA-MB-468
  Activity: 84.91%
OVCAR-5
  Activity: 86.3%
OVCAR-4
  Activity: 82.6%
SF-539
  Activity: 97.52%
CCRF-CEM
  Activity: 94.38%
Malme-3M
  Activity: 106.35%
RXF 393
  Activity: 90.86%
HCC 2998
  Activity: 103.61%
NCI-H522
  Activity: 104.32%
LOX IMVI
  Activity: 90.56%
MDA-MB-435
  Activity: 84.21%
SW-620
  Activity: 97.77%
HCT-116
  Activity: 89.43%
K562
  Activity: 77.68%
ACHN
  Activity: 94.59%
OVCAR-8
  Activity: 88.73%
A498
  Activity: 69.09%
MOLT-4
  Activity: 75.53%
PC-3
  Activity: 101.22%
HL-60(TB)
  Activity: 99.5%
NCI/ADR-RES
  Activity: 91.67%
NCI-H322M
  Activity: 79.41%
[1]
  Activity: 97.36%
MCF7
  Activity: 79.85%
SNB-75
  Activity: 71.75%
NCI-H460
  Activity: 91.1%
NCI-H226
  Activity: 70.94%
OVCAR-3
  Activity: 116.71%
CAKI-1
  Activity: 73.37%
